# Source: ChEMBL document CHEMBL4732105, “First orally bioavailable prodrug of proteolysis targeting chimera (PROTAC) degrades cyclin-dependent kinases 2/4/6 in vivo” (Eur J Med Chem, 2021)
# Calls of active or inactive are those of the source. The calls are words filed in the database; no cut-off is given here.
# How the values were obtained:
# [1] = target: Protein cereblon/Cyclin-dependent kinase 4 (Homo sapiens) (UniProt P11802+Q96SW2); test: Protac activity at CRBN/CDK4 in human A-375 cells assessed as induction of CDK4 protein degradation after 12 hrs by Western blot analysis; type: cell-based; conditions: dose 62.5-1000 nM
# In short: (§1)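 B16F10 and A375 cells treated with DMSO or serial dilutions of compound for 12 h (concentration series), or for the indicated times (time course). CDK2, CDK4 and CDK6 protein levels determined by western blot.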
# [2] = target: T1, Protein cereblon/Cyclin-dependent kinase 2 (Mus musculus) (UniProt P97377+Q8C7D2); test: Protac activity at CRBN/CDK2 in mouse B16F10 cells assessed as induction of CDK2 protein degradation at 500 nM by Western blot analysis; type: cell-based; conditions: B16-F10, time hrs <=12, TDE = time-dependent effect; in short: as §1
# [3] = target: T2, Protein cereblon/Cyclin-dependent kinase 6 (Mus musculus) (UniProt Q8C7D2+Q64261); test: Protac activity at CRBN/CDK6 in mouse B16F10 cells assessed as induction of CDK6 protein degradation at 500 nM by Western blot analysis; type: cell-based; conditions: B16-F10, time hrs <=12, TDE = time-dependent effect; in short: as §1
# [4] = target: Protein cereblon/Cyclin-dependent kinase 6 (Homo sapiens) (UniProt Q00534+Q96SW2); test: Protac activity at CRBN/CDK6 in human A-375 cells assessed as induction of CDK6 protein degradation at 1000 nM by Western blot analysis; type: cell-based; conditions: time hrs <=12, TDE = time-dependent effect; in short: as §1
# B16-F10 [5] = test: Induction of apoptosis in mouse B16F10 cells incubated for 48 hrs by Annexin V-FITC/PI staining based flow cytometry; type: functional, cell-based; conditions: dose nM <=1000, time 48.0 hrs
# A-375 [6] = test: Induction of apoptosis in human A-375 cells incubated for 48 hrs by Annexin V-FITC/PI staining based flow cytometry; type: functional, cell-based; conditions: dose nM <=1000, time 48.0 hrs
# A-375 [7] = test: Induction of apoptosis in human A-375 cells assessed as increase in cleaved PARP level incubated for 48 hrs by Western blot analysis; type: functional, cell-based; conditions: dose nM <=2000, time 48.0 hrs
# In short: (§2)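 A375 and B16F10 cells incubated with compound for 48 h. Cleaved caspase-3, cleaved PARP, total P53, Bcl-2 and Bax measured by western blot.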
# A-375 [8] = test: Induction of apoptosis in human A-375 cells assessed as increase in P-53 level upto 2000 nM incubated for 48 hrs by Western blot analysis; type: functional, cell-based; conditions: dose nM <=2000, time 48.0 hrs; in short: as §2
# A-375 [9] = test: Induction of apoptosis in human A-375 cells assessed as decrease in Bcl-2 level upto 2000 nM incubated for 48 hrs by Western blot analysis; type: functional, cell-based; conditions: dose nM <=2000, time 48.0 hrs; in short: as §2
# [10] = Tmax in Sprague-Dawley rat at 10 mg/kg, iv; type: ADME, organism-based; conditions: in vivo
# In short: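 SD rats, n = 3, single dose of prodrug: IV by tail vein at 10 mg/Kg, or PO at 200 mg/Kg. Plasma levels of prodrug and released active degrader followed over 0–12 h. Parameters derived by a non-compartmental model.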
# [11] = AUC (0 to 12 hrs) in Sprague-Dawley rat at 200 mg/kg, po; type: ADME, organism-based; parameters: time < 12 hr, route oral, dose 200 mg/kg; conditions: in vivo
# In short: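 Single oral dose of 200 mg/Kg to SD rats (n = 3). Prodrug and released active degrader quantified in plasma over 0–12 h; Cmax, Tmax and AUC0-12 derived by non-compartmental model.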
# [12] = target: T3, Protein cereblon/Cyclin-dependent kinase 4 (Mus musculus) (UniProt P30285+Q8C7D2); test: Protac activity at CRBN/CDK4 in mouse B16F10 cells assessed as induction of CDK4 protein degradation at 100 nM for 6 hrsin presence of Pomalidomide by Western blot analysis; type: cell-based; conditions: B16-F10, time 6.0 hrs
# In short: (§3)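 B16F10 cells pre-treated 2 h with DMSO, pomalidomide (10 μM), MG132 (20 μM) or a parent CDK ligand, then exposed to 100 nM degrader for 6 h. CDK2/4/6 protein levels read by western blot.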
# [13] = target: T2, Protein cereblon/Cyclin-dependent kinase 6 (Mus musculus); test: Protac activity at CRBN/CDK6 in mouse B16F10 cells assessed as induction of CDK6 protein degradation at 100 nM for 6 hrsin presence of Pomalidomide by Western blot analysis; type: cell-based; conditions: B16-F10, time 6.0 hrs; in short: as §3
# [14] = target: T1, Protein cereblon/Cyclin-dependent kinase 2 (Mus musculus); test: Protac activity at CRBN/CDK2 in mouse B16F10 cells assessed as induction of CDK2 protein degradation at 100 nM for 6 hrsin presence of methyl 6-(7-cyclopentyl-6-(dimethylcarbamoyl)-7H-pyrrolo[2,3-d]pyrimidin-2-ylamino)nicotinate by Western blot analysis; type: cell-based; conditions: B16-F10, time 6.0 hrs; in short: as §3
# [15] = target: T3, Protein cereblon/Cyclin-dependent kinase 4 (Mus musculus); test: Protac activity at CRBN/CDK4 in mouse B16F10 cells assessed as induction of CDK4 protein degradation at 100 nM for 6 hrsin presence of methyl 6-(7-cyclopentyl-6-(dimethylcarbamoyl)-7H-pyrrolo[2,3-d]pyrimidin-2-ylamino)nicotinate by Western blot analysis; type: cell-based; conditions: B16-F10, time 6.0 hrs; in short: as §3
# [16] = target: T1, Protein cereblon/Cyclin-dependent kinase 2 (Mus musculus); test: Protac activity at CRBN/CDK2 in mouse B16F10 cells assessed as induction of CDK2 protein degradation at 100 nM for 6 hrsin presence of Ribociclib by Western blot analysis; type: cell-based; conditions: B16-F10, time 6.0 hrs
# [17] = target: T2, Protein cereblon/Cyclin-dependent kinase 6 (Mus musculus); test: Protac activity at CRBN/CDK6 in mouse B16F10 cells assessed as induction of CDK6 protein degradation at 100 nM for 6 hrsin presence of Ribociclib by Western blot analysis; type: cell-based; conditions: B16-F10, time 6.0 hrs
# B16-F10 [18] = test: Induction of apoptosis in mouse B16F10 cells assessed as necrotic cells at 250 nM incubated for 48 hrs by Annexin V-FITC/PI staining based flow cytometry (reference value: 0.21%); type: functional
# A-375 [19] = test: Induction of apoptosis in human A-375 cells assessed as viable cells at 500 nM incubated for 48 hrs by Annexin V-FITC/PI staining based flow cytometry (reference value: 93.3%); type: functional; conditions: read-out: Activity
# A-375 [20] = test: Induction of apoptosis in human A-375 cells assessed as late apoptotic cells at 500 nM incubated for 48 hrs by Annexin V-FITC/PI staining based flow cytometry (reference value: 3.28%); type: functional
# A-375 [21] = test: Induction of apoptosis in human A-375 cells assessed as necrotic cells at 250 nM incubated for 48 hrs by Annexin V-FITC/PI staining based flow cytometry (reference value: 0.602%); type: functional
# A-375 [22] = test: Induction of apoptosis in human A-375 cells assessed as necrotic cells at 1000 nM incubated for 48 hrs by Annexin V-FITC/PI staining based flow cytometry (reference value: 0.602%); type: functional
# B16-F10 [23] = test: Induction of cell cycle arrest in mouse B16-F10 cells assessed as accumulation at G1 phase at 25 uM incubated for 48 hrs by propidium iodide staining based flow cytometry (reference value: 52.59%); type: functional
# B16-F10 [24] = test: Induction of cell cycle arrest in mouse B16-F10 cells assessed as accumulation at G1 phase at 50 uM incubated for 48 hrs by propidium iodide staining based flow cytometry (reference value: 52.59%); type: functional
# B16-F10 [25] = test: Induction of cell cycle arrest in mouse B16-F10 cells assessed as accumulation at G2 phase at 50 uM incubated for 48 hrs by propidium iodide staining based flow cytometry (reference value: 18.22%); type: functional
# A-375 [26] = test: Induction of cell cycle arrest in human A-375 cells assessed as accumulation at G1 phase at 1000 uM incubated for 48 hrs by propidium iodide staining based flow cytometry (reference value: 58.26%); type: functional
# In short: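 Tumor cells incubated 48 h in complete medium with compound or DMSO at various concentrations, stained with propidium iodide, and DNA content read by flow cytometry. G0/G1, S and G2/M fractions reported; mean ± SD, n = 3, Student's t-test.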
# T1 sequence (Q8C7D2 whole entry, looked up, other chains not shown): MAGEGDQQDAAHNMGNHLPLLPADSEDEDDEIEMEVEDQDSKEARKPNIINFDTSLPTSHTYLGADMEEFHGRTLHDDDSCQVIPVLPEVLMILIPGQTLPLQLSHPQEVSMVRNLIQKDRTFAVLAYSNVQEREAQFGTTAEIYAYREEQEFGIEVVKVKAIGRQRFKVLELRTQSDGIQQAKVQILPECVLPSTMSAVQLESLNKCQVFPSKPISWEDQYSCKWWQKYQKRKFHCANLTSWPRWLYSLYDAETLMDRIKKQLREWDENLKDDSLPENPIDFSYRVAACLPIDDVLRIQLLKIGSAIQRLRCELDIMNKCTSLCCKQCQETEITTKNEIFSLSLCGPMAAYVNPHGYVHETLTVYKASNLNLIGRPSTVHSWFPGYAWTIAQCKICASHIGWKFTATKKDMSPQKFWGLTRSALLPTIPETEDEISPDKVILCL
# T2 sequence (Q64261 whole entry, looked up): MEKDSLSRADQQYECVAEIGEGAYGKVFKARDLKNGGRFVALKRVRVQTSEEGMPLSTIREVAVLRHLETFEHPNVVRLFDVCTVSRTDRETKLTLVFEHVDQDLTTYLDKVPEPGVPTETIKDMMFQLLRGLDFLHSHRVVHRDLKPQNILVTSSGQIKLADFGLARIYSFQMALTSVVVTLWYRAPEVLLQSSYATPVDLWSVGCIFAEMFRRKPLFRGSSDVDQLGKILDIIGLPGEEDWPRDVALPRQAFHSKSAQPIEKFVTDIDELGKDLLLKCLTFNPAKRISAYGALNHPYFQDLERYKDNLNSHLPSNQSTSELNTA
# T2 sequence (Q8C7D2 whole entry, looked up): as the sequence (Q8C7D2 whole entry, looked up, other chains not shown) above
# T3 sequence (P30285 whole entry, looked up): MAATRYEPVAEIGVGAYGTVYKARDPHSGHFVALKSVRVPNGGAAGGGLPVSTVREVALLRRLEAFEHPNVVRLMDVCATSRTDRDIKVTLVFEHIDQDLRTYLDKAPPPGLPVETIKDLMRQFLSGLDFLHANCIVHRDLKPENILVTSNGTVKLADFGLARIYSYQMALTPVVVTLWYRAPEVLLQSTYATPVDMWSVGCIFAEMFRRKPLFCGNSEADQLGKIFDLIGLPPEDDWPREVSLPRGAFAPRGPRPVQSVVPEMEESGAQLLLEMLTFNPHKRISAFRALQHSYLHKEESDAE
# T3 sequence (Q8C7D2 whole entry, looked up): as the sequence (Q8C7D2 whole entry, looked up, other chains not shown) above
# Sequence of Protein cereblon/Cyclin-dependent kinase 6 (Homo sapiens) (Q00534 whole entry, looked up): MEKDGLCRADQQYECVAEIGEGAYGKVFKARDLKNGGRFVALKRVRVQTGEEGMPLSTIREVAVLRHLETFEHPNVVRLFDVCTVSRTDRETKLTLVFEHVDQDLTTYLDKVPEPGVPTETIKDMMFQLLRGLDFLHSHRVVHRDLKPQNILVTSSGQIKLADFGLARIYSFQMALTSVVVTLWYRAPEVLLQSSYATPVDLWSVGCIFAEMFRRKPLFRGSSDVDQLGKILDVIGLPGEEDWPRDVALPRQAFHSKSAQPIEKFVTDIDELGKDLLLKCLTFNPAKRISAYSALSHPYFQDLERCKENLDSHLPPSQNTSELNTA
# Sequence of Protein cereblon/Cyclin-dependent kinase 6 (Homo sapiens) (Q96SW2 whole entry, looked up): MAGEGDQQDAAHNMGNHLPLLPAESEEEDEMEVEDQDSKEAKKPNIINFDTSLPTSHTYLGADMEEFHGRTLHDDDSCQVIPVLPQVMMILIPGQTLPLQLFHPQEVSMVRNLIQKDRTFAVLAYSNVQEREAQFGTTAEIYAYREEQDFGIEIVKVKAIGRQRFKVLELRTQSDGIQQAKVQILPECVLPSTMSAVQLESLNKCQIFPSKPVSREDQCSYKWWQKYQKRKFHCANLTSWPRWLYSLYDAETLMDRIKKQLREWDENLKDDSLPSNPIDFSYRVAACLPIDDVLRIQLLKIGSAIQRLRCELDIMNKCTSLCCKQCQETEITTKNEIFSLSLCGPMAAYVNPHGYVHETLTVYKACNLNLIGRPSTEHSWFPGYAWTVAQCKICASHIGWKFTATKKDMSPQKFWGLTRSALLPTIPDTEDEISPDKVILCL
# Sequence of Protein cereblon/Cyclin-dependent kinase 4 (Homo sapiens) (P11802 2-303 limits assumed): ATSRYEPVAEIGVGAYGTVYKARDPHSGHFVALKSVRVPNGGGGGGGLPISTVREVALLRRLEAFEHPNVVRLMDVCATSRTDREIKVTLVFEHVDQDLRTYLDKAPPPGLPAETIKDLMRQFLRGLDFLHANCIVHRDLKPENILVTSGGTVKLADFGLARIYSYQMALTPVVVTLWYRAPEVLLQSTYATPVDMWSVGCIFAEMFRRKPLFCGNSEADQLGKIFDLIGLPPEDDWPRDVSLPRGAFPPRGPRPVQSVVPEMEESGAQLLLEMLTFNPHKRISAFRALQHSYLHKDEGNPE
# Sequence of Protein cereblon/Cyclin-dependent kinase 4 (Homo sapiens) (Q96SW2 whole entry partner): as the sequence (Q96SW2 whole entry, looked up) above
smiles,measurement,setting,value
CN(C)C(=O)c1cc2cnc(Nc3ccc(C(=O)NCCCCCCNc4cccc5c4C(=O)N(C4CCC(=O)NC4=O)C5=O)cc3)nc2n1C1CCCC1 (stereo unspecified),Activity,[1],Dose-dependent effect
same,Activity,[2],Tde
same,Activity,[3],Tde
same,Activity,[4],Tde
same,Activity,B16-F10 [5],Dose-dependent effect
same,Activity,A-375 [6],Dose-dependent effect
same,Activity,A-375 [7],Dose-dependent effect
same,Activity,A-375 [8],Active
same,Activity,A-375 [9],Active
same,Tmax,[10],45 min
same,AUC,[11],823 µg·h/mL
same,Activity,[12],inactive
same,Activity,[13],inactive
same,Activity,[14],inactive
same,Activity,[15],inactive
same,Activity,[16],Active
same,Activity,[17],inactive
same,Activity,B16-F10 [18],0.14%
same,viability at 0.5 µM,A-375 [19],85.2%
same,Activity,A-375 [20],5.1%
same,Activity,A-375 [21],0.144%
same,Activity,A-375 [22],0.273%
same,Activity,B16-F10 [23],49.67%
same,Activity,B16-F10 [24],49.54%
same,Activity,B16-F10 [25],22.66%
same,Activity,A-375 [26],74.09%
